Experimental data published in ChEMBL document CHEMBL1914431, “Discovery of a novel series of nonacidic benzofuran EP1 receptor antagonists” (Bioorg Med Chem Lett, 2011).
Values after ≈ are worked out from the molar mass of the structure shown. Blank lines part the entries; values can stand above or below the compound they belong to. Active and inactive are the calls of the source. No cut-off for these calls is given here.

Legend:
[1] = molecular target: T1, Prostaglandin E2 receptor EP1 subtype (Homo sapiens, UniProt P34995); test: Displacement of [3H]PGE2 from human prostanoid EP1 receptor expressed in CHO-K1 cells after 30 mins by topcount liquid scintillation counting; assay type: cell-based
T1 sequence (P34995 whole entry): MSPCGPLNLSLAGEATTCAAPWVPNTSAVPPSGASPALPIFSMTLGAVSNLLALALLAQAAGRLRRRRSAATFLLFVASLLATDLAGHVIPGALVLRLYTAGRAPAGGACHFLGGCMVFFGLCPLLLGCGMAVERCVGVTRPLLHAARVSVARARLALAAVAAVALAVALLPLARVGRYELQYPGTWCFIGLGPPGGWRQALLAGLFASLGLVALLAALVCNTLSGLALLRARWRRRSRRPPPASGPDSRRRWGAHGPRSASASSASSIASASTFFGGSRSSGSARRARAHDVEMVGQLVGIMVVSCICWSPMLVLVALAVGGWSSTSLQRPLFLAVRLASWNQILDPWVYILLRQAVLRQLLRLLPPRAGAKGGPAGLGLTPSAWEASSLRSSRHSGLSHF
Procedure, shortened: (§1)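 Radioligand binding at the EP1 receptor. Either [3H]-GW875240X or [3H]-PGE2 is the displaced ligand. Values are pIC50, means of at least three experiments.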

[2] = molecular target: T1, Prostaglandin E2 receptor EP1 subtype; test: Displacement of [3H]GW875240X from human prostanoid EP1 receptor expressed in CHO-K1 cells after 45 mins by topcount liquid scintillation counting; assay type: cell-based; procedure, shortened: as §1
[3] = Solubility of the compound in simulated gastric fluid after 1 hr; assay type: physicochemical
Procedure, shortened: (§2)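 Solubility is measured after 1 h in water, SGF, FaSSIF and FeSSIF, in µg/mL.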

[4] = Half life in rat at 1 mg/kg, iv; assay type: ADME, organism-based; parameters: dose 1 mg/kg, route intravenous; conditions: in vivo
[5] = Solubility of the compound in water after 1 hr; assay type: physicochemical; procedure, shortened: as §2
[6] = Solubility of the compound in fasted state simulated intestinal fluid after 1 hr; assay type: physicochemical; procedure, shortened: as §2
[7] = system: Liver microsomes; test: Intrinsic clearance in human liver microsomes; assay type: ADME, Microsome
[8] = system: Rattus norvegicus; test: Analgesic activity in rat assessed as reversal of complete Freund's adjuvant-induced inflammatory pain at 10 mg/kg, po after 1 hr post dose; assay type: functional
Procedure, shortened: (§3)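 Rat CFA inflammatory pain model. Oral dosing in 1% methylcellulose. Hypersensitivity reversal is read by weight bearing, at 1 h post-dose. The 5 mg/kg study was also read at 3 h. Dose-response groups were 3, 10 and 30 mg/kg, or 1, 3 and 10 mg/kg, with ED50 derived. Celecoxib at 10 mg/kg po served as the standard.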

[9] = Drug level in blood of rat complete Freund's adjuvant-induced inflammatory pain model at 10 mg/kg, po after 1 hr; assay type: ADME, organism-based; parameters: dose 10 mg/kg, route oral; conditions: read-out: Drug uptake
Procedure, shortened: (§4)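 Blood and brain samples are taken from CFA rats after oral dosing in 1% methylcellulose. Sampling is at 1 h post-dose, and at 3 h in the 5 mg/kg study. Concentrations are in µM or nM, n = 7 or n = 6 for blood and n = 3 for brain. The brain:blood ratio is calculated from the same rats.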

[10] = system: Rattus norvegicus; test: Analgesic activity in rat chronic joint pain model at 30 mg/kg, po bid; assay type: functional, organism-based; parameters: dose 30 mg/kg
Procedure, shortened: (§5)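 Rat joint pain model of chronic inflammatory pain. Oral dosing b.i.d. at 1, 3, 10 and 30 mg/kg, or at 0.3, 1, 3 and 10 mg/kg. Reversal of hypersensitivity is scored, with statistical significance testing, and ED50 is calculated.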

[11] = Ratio of drug level in brain to blood in rat complete Freund's adjuvant-induced inflammatory pain model at 10 mg/kg, po after 1 hr; assay type: ADME, organism-based; parameters: dose 10 mg/kg, route oral; conditions: read-out: BBR; procedure, shortened: as §4
[12] = system: Blood; test: Fraction unbound in blood of po dosed rat complete Freund's adjuvant-induced inflammatory pain model; assay type: ADME, organism-based; conditions: in vivo
[13] = system: Brain; test: Fraction unbound in brain of po dosed rat complete Freund's adjuvant-induced inflammatory pain model; assay type: ADME, organism-based; conditions: in vivo
[14] = Drug level in brain of rat complete Freund's adjuvant-induced inflammatory pain model at 10 mg/kg, po after 1 hr; assay type: ADME, organism-based; parameters: dose 10 mg/kg, route oral; conditions: read-out: Drug uptake; procedure, shortened: as §4
[15] = Lipophilicity, log D of compound at pH 7.4 by shake flask method; assay type: physicochemical; conditions: buffer
Procedure, shortened: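 Log D is determined by the shake flask method at pH 7.4.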

[16] = Volume of distribution at steady state in rat at 1 mg/kg, iv; assay type: ADME, organism-based; parameters: dose 1 mg/kg, route intravenous; conditions: in vivo, read-out: Vdss
[17] = Blood clearance in rat at 1 mg/kg, iv; assay type: ADME, organism-based; parameters: dose 1 mg/kg, route intravenous
[18] = system: Rattus norvegicus; test: Analgesic activity in po dosed rat chronic joint pain model; assay type: functional; procedure, shortened: as §5
[19] = system: Rattus norvegicus; test: Analgesic activity in po dosed rat assessed as reversal of complete Freund's adjuvant-induced inflammatory pain after 1 hr post dose; assay type: functional; procedure, shortened: as §3

IC50 [1]: > 1000 nM
SMILES: Cc1cc(C(=O)O)nn1Cc1cc(Cl)cc2nc(C(C)C)cn12

IC50 [2]: 25.1 nM
SMILES: Cc1cc(NC(=O)C2CCN(CC(F)(F)F)CC2)nn1Cc1cc(Cl)cc2cc(-c3ccccc3)oc12

IC50 [1]: 63.1 nM
SMILES: Cc1cc(C(=O)NC2CCOCC2)nn1Cc1cc(Cl)cc2cc(C(C)C)oc12

solubility at 1 h [3]: 227 µg/mL (≈ 503 µM)
half-life [4]: 2.1 h
solubility at 1 h [5]: 171 µg/mL (≈ 379 µM)
solubility at 1 h [6]: 382 µg/mL (≈ 847 µM)
CL [7]: 1.1 mL/min/g
concentration at 1 h [9]: 2340 nM
Kp at 1 h [11]: 1.7
Fu [12]: 0.662%
Fu [13]: 0.17%
IC50 [2]: 10 nM
concentration at 1 h [14]: 3970 nM
logD [15]: 3
Vd [16]: 3.5 L/kg
clearance [17]: 22 mL/min/kg
SMILES: Cc1cc(C(=O)NN2CCOCC2)nn1Cc1cc(Cl)cc2cc(-c3ccccc3)oc12
Activity [8]: 49%
Activity [10]: Active

IC50 [2]: 3.98 nM
SMILES: Cc1cc(C(=O)O)nn1Cc1cc(Cl)cc2cc(C3CCCCC3)oc12

IC50 [1]: 794 nM
SMILES: Cc1cc(C(=O)NC2CCNCC2)nn1Cc1cc(Cl)cc2cc(C(C)C)oc12

IC50 [2]: 63.1 nM
SMILES: Cc1cc(C(=O)O)nn1Cc1cc(Cl)cc2cc(C(C)(C)C)oc12

IC50 [1]: 501 nM
SMILES: Cc1cc(C(=O)O)nn1Cc1cc(Cl)cn2cc(C(C)C)nc12

IC50 [2]: 316 nM
SMILES: CO[C@H]1CC[C@H](NC(=O)c2cc(C)n(Cc3cc(Cl)cc4cc(C(C)C)oc34)n2)CC1

IC50 [2]: 7.94 nM
SMILES: Cc1cc(C(=O)N[C@H]2CC[C@H](O)CC2)nn1Cc1cc(Cl)cc2cc(-c3ccccc3)oc12

half-life [4]: 4.2 h
concentration at 1 h [9]: 381 nM
Kp at 1 h [11]: 0.3
Fu [12]: 0.028%
Fu [13]: 0.017%
IC50 [2]: 10 nM
concentration at 1 h [14]: 112 nM
logD [15]: 2.9
Vd [16]: 4.3 L/kg
clearance [17]: 28 mL/min/kg
SMILES: Cc1cc(C(=O)NC(C)(C)C)nn1Cc1cc(Cl)cc2cc(-c3ccccc3)oc12
Activity [8]: 95%
ED50 [18]: 0.6 mg/kg
ED50 [19]: 5 mg/kg

IC50 [1]: 63.1 nM
SMILES: CNCc1ccc(NC(=O)c2cc(C)n(Cc3cc(Cl)cc4cc(C(C)C)oc34)n2)cc1

IC50 [2]: 10 nM
SMILES: Cc1cc(C(=O)NC(C)C)nn1Cc1cc(Cl)cc2cc(-c3ccccc3)oc12

IC50 [2]: 63.1 nM
SMILES: Cc1cc(NC(=O)CC2CCNCC2)nn1Cc1cc(Cl)cc2cc(-c3ccccc3)oc12

IC50 [2]: 25.1 nM
SMILES: Cc1cc(C(=O)NCC(O)C(F)(F)F)nn1Cc1cc(Cl)cc2cc(-c3ccccc3)oc12 (stereo not drawn)

IC50 [2]: 100 nM
SMILES: Cc1cc(NC(=O)C2CCNCC2)nn1Cc1cc(Cl)cc2cc(-c3ccccc3)oc12
